Experimental data taken from ChEMBL document CHEMBL1137875, “The identification and optimization of 2,4-diketobutyric acids as flap endonuclease 1 inhibitors” (Bioorg Med Chem Lett, 2004).

Assays:
[1] = molecular target: T1, DNA excision repair protein ERCC-5 (Homo sapiens, UniProt P28715); assay: Concentration required for 50% inhibition of Xeroderma pigmentosum G
T1 sequence (P28715 whole entry): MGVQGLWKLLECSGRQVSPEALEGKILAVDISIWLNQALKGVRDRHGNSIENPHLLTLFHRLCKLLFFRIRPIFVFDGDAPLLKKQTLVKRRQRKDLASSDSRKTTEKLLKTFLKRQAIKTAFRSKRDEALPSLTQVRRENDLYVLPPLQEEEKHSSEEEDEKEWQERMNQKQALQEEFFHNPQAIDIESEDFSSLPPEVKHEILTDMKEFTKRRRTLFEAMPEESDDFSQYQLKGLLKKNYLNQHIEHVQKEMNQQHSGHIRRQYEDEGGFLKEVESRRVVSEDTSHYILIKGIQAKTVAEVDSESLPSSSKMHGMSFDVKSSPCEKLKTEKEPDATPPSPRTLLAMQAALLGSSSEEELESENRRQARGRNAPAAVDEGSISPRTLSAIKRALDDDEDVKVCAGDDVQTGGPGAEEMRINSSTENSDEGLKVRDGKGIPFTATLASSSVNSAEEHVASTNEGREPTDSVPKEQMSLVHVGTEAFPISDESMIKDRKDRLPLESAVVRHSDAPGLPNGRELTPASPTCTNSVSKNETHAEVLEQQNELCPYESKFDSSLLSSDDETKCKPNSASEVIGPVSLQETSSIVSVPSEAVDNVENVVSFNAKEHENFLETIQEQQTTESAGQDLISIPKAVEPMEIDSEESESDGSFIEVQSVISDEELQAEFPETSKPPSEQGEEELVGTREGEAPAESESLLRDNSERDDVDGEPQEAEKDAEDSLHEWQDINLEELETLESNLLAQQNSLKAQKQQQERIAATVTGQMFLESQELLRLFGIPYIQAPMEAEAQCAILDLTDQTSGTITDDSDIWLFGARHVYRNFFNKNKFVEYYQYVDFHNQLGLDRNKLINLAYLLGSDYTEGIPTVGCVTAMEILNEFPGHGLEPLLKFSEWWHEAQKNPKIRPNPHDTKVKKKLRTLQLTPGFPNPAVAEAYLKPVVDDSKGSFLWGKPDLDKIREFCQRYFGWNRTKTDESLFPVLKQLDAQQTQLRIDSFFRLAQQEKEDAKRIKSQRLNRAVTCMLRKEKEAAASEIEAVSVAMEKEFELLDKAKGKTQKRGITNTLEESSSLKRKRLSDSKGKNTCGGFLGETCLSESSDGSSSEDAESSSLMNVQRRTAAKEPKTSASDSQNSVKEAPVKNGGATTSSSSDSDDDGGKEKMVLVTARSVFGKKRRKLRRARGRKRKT
Outline: (§1)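 Fluorescence nuclease assay with 5 pmol BVT substrate in buffer at pH 8.0 containing 10 mM MgCl₂, 0.5 mM 2-mercaptoethanol, BSA and circular plasmid. Enzyme was 180 U FEN1 or 50 ng XPG. Reactions ran 90 min at room temperature and were stopped with 0.025% SDS/12.5 mM EDTA. Fluorescence was read at 485 nm excitation/538 nm emission.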

Flap endonuclease 1 = Flap endonuclease 1 (Homo sapiens, UniProt P39748); assay: Concentration required for 50% inhibition of Flap endonuclease-1; outline: as §1
Sequence of Flap endonuclease 1 (P39748 whole entry): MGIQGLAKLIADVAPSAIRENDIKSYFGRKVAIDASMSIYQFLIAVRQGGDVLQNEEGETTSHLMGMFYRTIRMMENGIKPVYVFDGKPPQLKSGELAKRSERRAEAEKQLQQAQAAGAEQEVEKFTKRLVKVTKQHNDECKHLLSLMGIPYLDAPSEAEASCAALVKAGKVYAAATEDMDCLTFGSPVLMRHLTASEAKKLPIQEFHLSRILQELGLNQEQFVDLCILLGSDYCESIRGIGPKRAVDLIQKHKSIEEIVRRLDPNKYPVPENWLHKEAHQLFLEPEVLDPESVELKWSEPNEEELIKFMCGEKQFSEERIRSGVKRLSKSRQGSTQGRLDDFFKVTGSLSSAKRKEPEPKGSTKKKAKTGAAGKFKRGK

IC50 [1] [µM] | IC50 (Flap endonuclease 1) [µM] | SMILES
41 | 64.2 | O=C(O)C(=O)CC(=O)c1ccco1
97 | 63.2 | O=C(CC(=O)c1nnn[nH]1)c1ccc(Oc2ccccc2)cc1
> 100 | > 100 | C=C(CC(=O)c1ccc(Oc2ccccc2)cc1)C(=O)O
31.7 | 46.4 | O=C(O)C(=O)Cc1ncc(-c2ccccc2)s1
> 100 | > 100 | O=C(CC(=O)c1cc(=O)[nH]o1)c1ccc(Oc2ccccc2)cc1
1.85 | 7.65 | O=C(O)C(=O)CC(=O)c1ccc(-c2ccccc2)s1
0.57 | 0.19 | COc1ccc(-c2ccc(Cl)c(C(=O)CC(=O)C(=O)O)c2)cc1
0.31 | 0.44 | O=C(O)C(=O)CC(=O)c1ccc(-c2ccc(OC(F)(F)F)cc2)s1
0.98 | 10.8 | O=C(O)C(=O)CC(=O)c1ccc(-c2ccc(Cl)cc2)o1
1.77 | 0.41 | O=C(O)C(=O)CC(=O)c1ccc(-c2ccc(Cl)cc2)cc1Cl
38.7 | 10.1 | O=C(O)C(=O)CC(=O)c1cccs1
13.1 | 6.96 | O=C(O)C(=O)CC(=O)c1cccc(Cl)c1
> 100 | 37.9 | O=C(O)C(=O)CC(=O)c1c(Cl)cccc1Cl
1.85 | 12.2 | O=C(O)C(=O)CC(=O)c1ccc(-c2ccccc2Cl)o1
3.13 | 13.5 | CC(C)(C)c1ccc(-c2ccc(C(=O)CC(=O)C(=O)O)o2)cc1
1.59 | 1.36 | COc1ccc(-c2cccc(C(=O)CC(=O)C(=O)O)c2)cc1
1.87 | 1.75 | O=C(O)C(=O)CC(=O)c1ccc(Oc2ccccc2)cc1
3.24 | 3.62 | O=C(O)C(=O)CC(=O)c1cccc(-c2ccccc2)c1

IC50 [1] [µM] | IC50 (Flap endonuclease 1) [µM] | SMILES
22.1 | 17.7 | O=C(O)C(=O)CC(=O)c1cccc(Cl)c1Cl
54.5 | 12.9 | Cc1ccccc1C(=O)CC(=O)C(=O)O
5.44 | 7.31 | O=C(O)C(=O)CC(=O)c1cccc(Oc2ccccc2)c1
9.85 | 5.53 | O=C(O)C(=O)CC(=O)c1ccc(Cl)cc1Cl
7 | 1.82 | O=C(O)C(=O)CC(=O)c1cc(Cl)ccc1Cl
1.13 | 0.33 | O=C(O)C(=O)CC(=O)c1cc(-c2ccccc2)ccc1Cl
75.4 | 24.9 | O=C(O)C(=O)CC(=O)c1ccccc1
1.6 | 3.5 | O=C(O)C(=O)CC(=O)c1ccc(-c2ccccc2)cc1
> 100 | > 100 | O=C(CC(=O)c1nnn[nH]1)c1ccc(-c2ccccc2)cc1
1.4 | 11.3 | CCOc1ccc(-c2ccc(C(=O)CC(=O)C(=O)O)o2)cc1
52.4 | 34.3 | COc1ccc(Cn2nnnc2C(=O)CC(=O)c2ccc(-c3ccccc3)cc2)cc1
0.9 | 0.57 | O=C(O)C(=O)CC(=O)c1ccc(-c2ccc(Cl)c(F)c2)s1
38.1 | 3.51 | O=C(O)C(=O)CC(=O)c1ccccc1Cl
78.5 | 14.5 | O=C(O)C(=O)CC(=O)c1ccccc1F
> 100 | 29 | O=C(c1ccc(Oc2ccccc2)cc1)c1ncc2cccnc2c1O
12.7 | 19.3 | O=C(O)C(=O)CC(=O)c1ccc(Cl)cc1
1.81 | 1.66 | O=C(O)C(=O)CC(=O)c1ccc(-c2ccccc2)o1
